Values joined by “and” are separate entries in the source; they are usually repeats but may differ in a detail not shown here. Equal values may be shown once. Active and inactive are the calls of the source. The rule behind the calls is not given here.
What was measured:
[1] = molecular target: T1, Acetylcholine receptor (Torpedo californica, UniProt P02710+P02712+P02714+P02718); experiment: In vitro ability to inhibit the binding of [125I]-alpha-bungarotoxin to nicotinic acetylcholine receptor on membranes prepared from the electric organs of Torpedo californica; format: tissue-based, Tetronarce californica, Electric organ
T1 sequence (P02710 whole entry): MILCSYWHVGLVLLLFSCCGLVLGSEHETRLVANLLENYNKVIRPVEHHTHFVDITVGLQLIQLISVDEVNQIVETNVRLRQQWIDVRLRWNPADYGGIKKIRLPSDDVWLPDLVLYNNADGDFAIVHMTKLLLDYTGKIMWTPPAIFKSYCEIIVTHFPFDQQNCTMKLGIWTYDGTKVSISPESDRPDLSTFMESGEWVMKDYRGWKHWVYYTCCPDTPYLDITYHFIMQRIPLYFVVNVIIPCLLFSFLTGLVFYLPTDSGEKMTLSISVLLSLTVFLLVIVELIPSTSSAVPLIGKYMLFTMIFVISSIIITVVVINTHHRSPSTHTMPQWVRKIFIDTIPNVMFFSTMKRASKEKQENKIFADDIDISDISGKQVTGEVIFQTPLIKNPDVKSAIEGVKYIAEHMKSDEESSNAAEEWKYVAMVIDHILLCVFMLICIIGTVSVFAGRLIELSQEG
T1 sequence (P02712 whole entry): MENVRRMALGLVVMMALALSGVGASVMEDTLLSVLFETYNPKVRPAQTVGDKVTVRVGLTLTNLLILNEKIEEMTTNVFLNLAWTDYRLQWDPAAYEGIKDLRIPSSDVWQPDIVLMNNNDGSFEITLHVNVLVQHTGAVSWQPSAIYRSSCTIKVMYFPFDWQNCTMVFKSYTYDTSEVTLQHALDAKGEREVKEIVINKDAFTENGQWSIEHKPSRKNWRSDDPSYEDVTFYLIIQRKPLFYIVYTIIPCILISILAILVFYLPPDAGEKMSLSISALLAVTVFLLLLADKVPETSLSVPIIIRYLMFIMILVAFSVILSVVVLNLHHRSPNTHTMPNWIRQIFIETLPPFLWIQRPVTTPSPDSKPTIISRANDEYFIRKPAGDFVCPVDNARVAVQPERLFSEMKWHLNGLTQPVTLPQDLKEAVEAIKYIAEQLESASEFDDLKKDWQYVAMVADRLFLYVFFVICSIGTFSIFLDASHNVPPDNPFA
T1 sequence (P02718 whole entry): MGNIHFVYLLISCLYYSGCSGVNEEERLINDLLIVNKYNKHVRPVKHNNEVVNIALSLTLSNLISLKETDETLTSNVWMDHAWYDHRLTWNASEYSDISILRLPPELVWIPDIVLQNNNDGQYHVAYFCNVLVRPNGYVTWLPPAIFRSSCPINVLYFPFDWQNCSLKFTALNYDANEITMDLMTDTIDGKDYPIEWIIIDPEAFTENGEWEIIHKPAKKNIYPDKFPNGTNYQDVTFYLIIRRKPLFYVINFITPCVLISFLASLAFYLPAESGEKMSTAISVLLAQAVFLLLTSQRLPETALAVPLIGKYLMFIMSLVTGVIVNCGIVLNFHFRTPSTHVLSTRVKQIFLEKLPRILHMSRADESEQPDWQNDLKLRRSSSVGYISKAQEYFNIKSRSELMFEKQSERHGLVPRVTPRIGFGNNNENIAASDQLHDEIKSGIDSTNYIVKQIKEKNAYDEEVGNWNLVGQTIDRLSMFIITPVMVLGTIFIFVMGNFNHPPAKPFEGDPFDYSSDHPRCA
T1 sequence (P02714 whole entry): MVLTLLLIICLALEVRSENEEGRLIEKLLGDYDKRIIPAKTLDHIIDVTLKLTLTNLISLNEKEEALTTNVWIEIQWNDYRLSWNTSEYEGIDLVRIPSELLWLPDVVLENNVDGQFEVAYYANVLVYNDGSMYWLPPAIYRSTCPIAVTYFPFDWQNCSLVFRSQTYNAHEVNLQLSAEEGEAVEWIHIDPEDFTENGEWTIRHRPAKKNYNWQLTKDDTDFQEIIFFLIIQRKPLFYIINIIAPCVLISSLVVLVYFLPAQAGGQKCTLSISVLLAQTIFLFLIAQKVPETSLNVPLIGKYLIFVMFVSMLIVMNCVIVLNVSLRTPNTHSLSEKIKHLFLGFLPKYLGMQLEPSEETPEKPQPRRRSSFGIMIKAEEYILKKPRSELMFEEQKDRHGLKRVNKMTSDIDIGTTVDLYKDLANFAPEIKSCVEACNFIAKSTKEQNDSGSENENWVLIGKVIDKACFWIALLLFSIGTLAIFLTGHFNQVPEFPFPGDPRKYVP
In short: (§1)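 Torpedo californica electric-organ membranes (ca. 1.0 pmol α-toxin sites) in 10 mM sodium phosphate pH 7.4 with 1.0 mM EDTA and 1.0 mM EGTA. Analogue in DMSO reacted 2 or 16 h at 23 °C, then 2-5-fold molar excess [125I]-α-bungarotoxin for 60 min. Duplicate aliquots filtered on DE81, washed, gamma-counted. Apparent EC50 is 50% inhibition of specific binding.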

[2] = molecular target: Acetylcholine receptor (Torpedo californica) (UniProt P02710+P02712+P02718+P02714); experiment: In vitro ability to inhibit the binding of [125I]alpha-bungarotoxin to nicotinic acetylcholine receptor on membranes prepared from the electric organs of Torpedo californica; Not active; conditions: Tetronarce californica; in short: as §1
[3] = molecular target: T1, Acetylcholine receptor; experiment: In vitro inhibition of [125I]alpha-bungarotoxin binding to nicotinic acetylcholine receptor of Torpedo californica electric organ membranes; format: tissue-based, Tetronarce californica; in short: as §1
[4] = molecular target: T1, Acetylcholine receptor; experiment: In vitro ability to inhibit the binding of [125I]alpha-bungarotoxin to Nicotinic acetylcholine receptor on membranes prepared from the electric organs of Torpedo californica; format: tissue-based, Tetronarce californica, Electric organ; in short: as §1

With COc1cc2c3cc1Oc1cc(ccc1O)C[C@@H]1c4c(cc(OC)c(O)c4Oc4ccc(cc4)C[C@@H]3N(C)CC2)CC[N+]1(C)C as the molecule, how does the EC50 [1] read?
Its EC50 is 3200 µM.

How did the “Log EC50” value [2] turn out when C=C(C)[C@H]1CC2O[C@@](O)(/C(C)=C\C(=O)/C=C(/C)C[C@H]3OC(=O)[C@@]24O[C@H]34)[C@@H]1OC(C)=O was run?
Its value is “inactive”.

For CC(=O)O[C@H]1C[C@H](C2(C)CO2)[C@@H](OC(C)=O)C2=C(C)C=C(O2)[C@@H]2O[C@@]2(C)C[C@@H]2C=C1C(=O)O2 (stereo partly drawn), which EC50 [3] is on record?
Its EC50 is 12 µM.

C=C(C)[C@H]1CCC2=C[C@@H](C[C@]3(C)O[C@H]3C3=CC(C(=O)OC)=C(C1)O3)OC2=O was tested. Which “Log EC50” value [2] did it give?
The value was “inactive”.

Which EC50 [3] does the source give for C=C(C)[C@@H]1CC2=C(CO)C=C(O2)[C@@H]2O[C@@]2(C)C[C@H]2OC(=O)[C@@]3(O[C@H]23)[C@@H](OC(C)=O)C1 here?
The EC50 was 44.7 µM.

How did the “Log EC50” value [2] turn out when C=C(C)[C@H]1CCC2=C[C@@H](C/C(C)=C/C3=CC(C(=O)OC)=C(C1)O3)OC2=O was run?
Its value is “inactive”.

Which EC50 [4] does the source give for C=C(C=O)[C@H]1C[C@H](OC(C)=O)[C@@]23O[C@@H]2[C@@H](C[C@]2(C)O[C@H]2C2=CC(C)=C(O2)[C@@H]1OC(C)=O)OC3=O here?
The EC50 was 2.88 µM and 9.33 µM.

How did the “Log EC50” value [2] turn out when C=C(C)[C@H]1C[C@H](OC(C)=O)[C@@]23O[C@@H]2[C@@H](C[C@](C)(O)/C=C2/C=C(C=O)C(OCC)(C1)O2)OC3=O was run?
Its value is “inactive”.

With C=C(C)[C@@H]1CC2=C(C=O)C=C(O2)[C@@H]2O[C@@]2(C)C[C@@H]2C=C(C(=O)O2)[C@@H](OC(C)=O)C1 [DEOXYLOPHOTOXIN] as the molecule, how does the EC50 [3] read?
The EC50 was 115 µM.

With C=C(CO)[C@H]1C[C@H](OC(C)=O)[C@@]23O[C@@H]2[C@@H](CC2(C)O[C@H]2C2=CC(C)=C(O2)[C@@H]1OC(C)=O)OC3O (single isomer, unassigned) as the molecule, how does the “Log EC50” value [2] read?
Its value is “inactive”.

Which EC50 [3] does the source give for C=C(CO)[C@H]1C[C@H](O)[C@@]23O[C@@H]2[C@@H](C[C@]2(C)O[C@H]2C2=CC(C)=C(O2)[C@@H]1OC(C)=O)OC3=O here?
The EC50 was 25.7 µM.

COC(=O)c1cc2oc1C[C@@H](C(C)C)CCC1C[C@@H](C[C@](C)(O)C2)OC1=O was tested. Which “Log EC50” value [2] did it give?
Its value is “inactive”.

Which EC50 [3] does the source give for C=C(C(=O)OC)[C@H]1C[C@H](OC(C)=O)C2=C[C@@H](C[C@]3(C)O[C@H]3C3=CC(C)=C(O3)[C@@H]1OC(C)=O)OC2=O here?
Its EC50 is 7.41 µM.

With C=C(CO)[C@H]1C[C@H](OC(C)=O)[C@@]23O[C@@H]2[C@@H](CC2(C)O[C@H]2C2=CC(C)=C(O2)[C@@H]1O)OC3=O (single isomer, unassigned) as the molecule, how does the EC50 [3] read?
The EC50 was 81.3 µM.

C=C(C=O)[C@@H]1CC2=C(C(=O)OC)C=C(O2)[C@@H]2O[C@@]2(C)C[C@H]2OC(=O)[C@@]3(O[C@H]23)[C@@H](OC(C)=O)C1 was tested. Which EC50 [3] did it give?
The EC50 was 105 µM.

Which “Log EC50” value [2] does the source give for C=C(C)[C@H]1CCC2=C[C@@H](C[C@]3(C)O[C@H]3C3=CC(C=O)=C(C1)O3)OC2=O here?
Its value is “inactive”.

With C=C(C)[C@@H]1CC2=C(C(=O)OC)C=C(O2)[C@@H]2O[C@@]2(C)C[C@H]2OC(=O)[C@@]3(O[C@H]23)[C@@H](OC(C)=O)C1 as the molecule, how does the EC50 [3] read?
Its EC50 is 126 µM.

Which EC50 [3] does the source give for C=C(C)[C@@H]1CC2=C(C(=O)OC)C=C(O2)[C@@H]2O[C@@]2(C)C[C@@H]2C=C(C(=O)O2)[C@@H](OC(C)=O)C1 [ACETOXYPUKALIDE] here?
The EC50 was 91.2 µM.

How did the “Log EC50” value [2] turn out when C=C(C(=O)OC)[C@H]1CC2O[C@@](O)(/C(C)=C\C(=O)/C=C(/C)C[C@H]3OC(=O)[C@@]24O[C@H]34)[C@@H]1OC(C)=O was run?
The value was “inactive”.

How did the EC50 [3] turn out when C=C(C)[C@H]1C[C@H](OC(C)=O)C2=C[C@@H](C[C@]3(C)O[C@H]3C3=CC(C)=C(O3)[C@@H]1OC(C)=O)OC2=O was run?
The EC50 was 14.5 µM.

C=C(CO)[C@H]1C[C@H](OC(C)=O)[C@@]23O[C@@H]2[C@@H](C[C@]2(C)O[C@H]2C2=CC(C)=C(O2)[C@@H]1OC(C)=O)OC3=O was tested. Which EC50 [3] did it give?
Its EC50 is 2.09 µM.

Which EC50 [3] does the source give for CC(=O)O[C@H]1C[C@H](C2(C)CO2)[C@@H](OC(C)=O)C2=C(C)C=C(O2)[C@@H]2O[C@@]2(C)C[C@H]2OC(=O)[C@@]13O[C@H]23 (stereo partly drawn) here?
The EC50 was 25.1 µM.

How did the “Log EC50” value [2] turn out when C=C(CO)[C@H]1C[C@H](O)[C@@]23O[C@@H]2[C@@H](CC2(C)O[C@H]2C2=CC(C)=C(O2)[C@@H]1OC(C)=O)OC3O (single isomer, unassigned) was run?
Its value is “inactive”.
